Consider five compounds from ChEMBL document CHEMBL4007453, “Identification of Non-Nucleoside Inhibitors of the Respiratory Syncytial Virus Polymerase Complex” (J Med Chem, 2017).

Data set [1] is described as follows: Aqueous solubility of the compound in citrate buffer at pH 5 after 90 mins by laser nephelometric method. In kind it is physicochemical. An outline of the steps:
(§1)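 Stocks of 30 mg/mL in DMSO were serially diluted in DMSO, then into buffer to final 300 down to 1.5 µg/mL at 1% final DMSO. Diluent was PBS for pH 7.4 and citrate buffer for pH 3 and 5. Plates stood 90 min at ambient temperature. Forward-scatter laser nephelometry gave the concentration at which precipitation began.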

Data set [2] concerns Liver. In words: Drug metabolism in mouse liver microsomes assessed as metabolite M3 formation at 80 uM after 2 hrs by LC-MS analysis. In kind it is ADME, microsome. An outline of the steps: (§2)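 Metabolite identification used 80 µM test article incubated in triplicate with mouse liver microsomes (0.5 mg total protein) plus Phase I oxidation and Phase II glucuronidation cofactors, at 37°C with shaking at 150 rpm. Aliquots were taken at 0, 15, 30, 60 and 120 min and mixed with organic internal standard solution.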

A short description of data set [3]: Inhibition of recombinant Respiratory syncytial virus-A2-L19F RNA-dependent RNA polymerase complex D489E mutant transfected with firefly luciferase gene at SMASh domain in human BEAS2B cells infected with Respiratory syncytial virus-A2-L19F assessed as reduction in viral replication measured after […] by bioluminescence assay. It counts as cell-based. A digest of the protocol: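 BEAS-2B cells (1.5×10^4/well) received 3-fold serial compound dilutions prepared in three repeats (top concentration 10 µM) and were infected with firefly-luciferase/SMASh reporter RSV-A2-L19F D489E (MOI 0.1). Luminescence was converted to % inhibition against four-replicate positive and negative controls per plate. EC50 came from four-parameter variable-slope regression.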

Data set [4] relates to Liver. In words: Drug metabolism in mouse liver microsomes assessed as metabolite M2 formation at 80 uM after 2 hrs by LC-MS analysis. In kind it is ADME, microsome. A digest of the protocol: as §2
In general terms: Liver microsomes are vesicles of endoplasmic reticulum, rich in cytochrome P450 enzymes.

Data set [5] deals with Liver. In words: Half life in mouse liver S9 fraction at 1 uM by LC-MS analysis. It counts as ADME, tissue-based. The settings on record: s9, 1 µM. An outline of the steps: (§3)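 Test article at 1 µM final was incubated in triplicate at 37°C with shaking (150 rpm) with mouse or human liver S9 or microsomes (0.5 mg total protein), with Phase I oxidation and Phase II glucuronidation cofactors. Cofactor-free and microsome-free controls were run, sampled only at 0 and 120 min. Other sampling was at 0, 15, 30, 60 and 120 min into organic internal standard solution.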

Data set [6] deals with Liver. Briefly: Drug metabolism in mouse liver microsomes assessed as metabolite M1 formation at 80 uM after 2 hrs by LC-MS analysis. In kind it is ADME, microsome. A digest of the protocol:
as §2

Data set [7] in a line: Aqueous solubility of the compound in phosphate buffered saline at pH 7.4 after 90 mins by laser nephelometric method. In kind it is physicochemical. A digest of the protocol: as §1
Data set [8] can be described thus: Aqueous solubility of the compound in citrate buffer at pH 3 after 90 mins by laser nephelometric method. It counts as physicochemical. A digest of the protocol:
as §1

Data set [9] in a line: Retention time of the compound at 80 uM by LC-MS analysis.
Data set [10] in a line: Selectivity index, ratio of CC50 for human BEAS2B cells to EC50 for inhibition of recombinant mkate-tagged-Respiratory syncytial virus-A2-L19F RNA-dependent RNA polymerase complex D489E mutant in human BEAS2B cells infected with Respiratory syncytial virus-A2-L19F. In kind it is toxicity, cell-based. The settings on record: read-out: Ratio CC50/EC50. An outline of the steps:
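SI is CC50/EC50 in BEAS-2B cells. EC50 came from reporter RSV dose-response, 3-fold dilutions, top 10 µM. […] Both values from four-parameter variable-slope regression.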

A further data set relates to BEAS-2B. In words: Cytotoxicity against human BEAS2B cells after 48 hrs by PrestoBlue staining based fluorescence assay. In kind it is cell-based. A digest of the protocol:
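Uninfected BEAS-2B cells were exposed to compound for 48 h at 37°C. PrestoBlue was added and incubated 90 min at 37°C, then fluorescence was read (ex 560 nm, em 590 nm). Cytotoxic was defined as metabolic activity <70% of vehicle control. Highest concentration assessed for cytotoxicity was 90 µM, and CC50 came from four-parameter variable slope regression.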

In data set [11] the test system is Liver. Briefly: Half life in human liver microsomes at 1 uM by LC-MS analysis. It counts as ADME, microsome. A digest of the protocol:
as §3

Data set [12] relates to Liver. Briefly: Stability in mouse liver microsomes at 1 uM in absence of NADPH after 2 hrs by LC-MS analysis. In kind it is ADME, microsome. An outline of the steps: as §3
The subject of data set [13] is Liver. In words: Drug metabolism in mouse liver microsomes assessed as metabolite M4 formation at 80 uM after 2 hrs by LC-MS analysis. It counts as ADME, microsome. An outline of the steps: as §2
The test system of data set [14] is Liver. In words: Half life in mouse liver microsomes at 1 uM in presence of NADPH by LC-MS analysis. It counts as ADME, microsome. An outline of the steps: as §3
Data set [15] relates to Liver. Briefly: Half life in mouse liver microsomes at 1 uM by LC-MS analysis. In kind it is ADME, microsome. An outline of the steps:
as §3

Data set [16] concerns Respiratory syncytial virus. Briefly: Inhibition of recombinant mkate-tagged-Respiratory syncytial virus-A2-L19F RNA-dependent RNA polymerase complex D489E mutant in human BEAS2B cells infected with Respiratory syncytial virus-A2-L19F assessed as reduction in RSV-N mRNA level measured after 20 hrs by RT-qPCR analysis. It counts as cell-based. An outline of the steps:
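Cells infected with mKate recRSV-A2-L19F (MOI 3 particles/cell) and exposed to compound at 0.1–10 µM, or DMSO, at 37°C for 20 h. RT-qPCR of RSV N mRNA, with melt-curve check. ΔΔCT calculated against GAPDH and normalised to DMSO controls. Three independent experiments, each in duplicate; mean ± SD.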

The subject of data set [17] is Vesicular stomatitis virus. Briefly: Antiviral activity against Vesicular stomatitis virus assessed as reduction in viral replication measured after […] by bioluminescence assay. It counts as functional.
Data set [18] relates to Liver. In words: Drug metabolism in mouse liver microsomes assessed as 5-(3-Methylfuran-2-carbonyl)-5,6,7,8-tetrahydro-4H-pyrazolo-[1,5-a][1,4]diazepine-2-carboxylic Acid formation at 1 uM by LC-MS analysis. It counts as ADME, microsome.
A short description of data set [19]: Inhibition of recombinant mkate-tagged-Respiratory syncytial virus-A2-L19F RNA-dependent RNA polymerase D489E mutant in human BEAS2B cells infected with Respiratory syncytial virus-A2-L19F assessed as reduction in progeny release measured after 48 hrs postinfection by fluorescence assay based progeny virus yield-based dose-response assay. In kind it is cell-based. To be noted: BEAS-2B. An outline of the steps: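 Cells in 12-well format infected with mKate-expressing recRSV-A2-L19F (MOI 0.05 particles/cell) in the presence of serial compound dilutions at 37°C. Cell-associated progeny harvested 48 h post-infection and released by one freeze/thaw cycle. Titres determined by TCID50 titration. Two repeats; EC50 derived by regression.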

A short description of data set [20]: Antiviral activity against influenza A virus (A/WSN/1933(H1N1)) infected in MDCK cells assessed as reduction in viral replication measured after […] by bioluminescence assay. It counts as functional, cell-based.
Data set [21] has as its system Respiratory syncytial virus. Briefly: Inhibition of Respiratory syncytial virus-A2-L19F RNA-dependent RNA polymerase complex D489E mutant in human BEAS2B cells infected with Respiratory syncytial virus-A2-L19F by firefly luciferase reporter-based RSV minigenome assay. In kind it is cell-based. Background: A reporter such as luciferase makes a cellular process visible.

The subject of data set [22] is Liver. Briefly: Half life in mouse liver microsomes at 1 uM in absence of NADPH by LC-MS analysis. In kind it is ADME, microsome. An outline of the steps:
as §3

The subject of data set [23] is Liver. Briefly: Drug level in mouse liver microsomes treated with at 1 uM GRP-74915 by LC-MS analysis. In kind it is ADME, microsome.
In data set [24] the test system is Plasma. Briefly: Half life in human plasma at 1 uM by LC-MS analysis. It counts as ADME, cell-free.
For data set [25], the system named is Liver. In words: Half life in human liver S9 fraction at 1 uM by LC-MS analysis. In kind it is ADME, tissue-based. To be noted: s9, 1 µM. An outline of the steps:
as §3

For data set [26], the system named is Plasma. Briefly: Half life in mouse plasma at 1 uM by LC-MS analysis. It counts as ADME, cell-free.
[27] abbreviates: human respiratory syncytial virus, A2-L19F, BEAS-2B, 40 min.

SMILES strings stand for the structures. In brackets after ≈: the same amount, converted by molar mass. Several values for one entry are separate records, joined by “and”; a condition that tells them apart may be missing. Equal values may be shown once. A value given as a limit tells only on which side of the number the result lay.

Take `Cc1ccoc1C(=O)N1CCCn2nc(C(=O)Cc3ccccc3)cc2C1`: the solubility (kinetic) (usually the concentration staying in solution when a stock, usually in DMSO, is diluted into the medium) at 1.5 h in data set [1] is 18 µg/mL (≈ 49.5 µM); in data set [7], 18 µg/mL (≈ 49.5 µM); in [8] it was under 15 µg/mL. For the same compound, the Drug metabolism result in the data set with Liver [2], with Liver [4], in the data set on Liver [6] and with Liver [13] was “Metabolite_Detected” in each case. Further, in data set [3] (setting [27]), the concentration for a half-maximal effect (EC50) – broadly, the concentration that produces a half-maximal response – stood at 70 nM. The t1/2 is on record as 20 min in the data set on Liver [5], 42 min with Liver [11] and 20 min in the data set with Liver [14]. In addition, in data set [9], the Retention time stood at 12.9 min. The selectivity ratio in data set [10] amounted to 79. Moreover, the CC50 (usually the concentration at which the toxic effect on the cells reaches its halfway point) in the data set on BEAS-2B stood at 5500 nM. For the same compound, the Stability result with Liver [12] is on record as “Stable”.

For the compound `Cc1ccoc1C(=O)N1CCCn2nc(C(=O)Nc3ccc(F)cc3Cl)cc2C1`, in data set [3] (setting [27]), the EC50 stood at 60 nM. For the same compound, the t1/2 in the data set with Liver [15] amounted to 4 min; with Liver [11], 216 min. Moreover, the selectivity ratio in data set [10] is 500. This compound returned a cytotoxic concentration (CC50) in the data set with BEAS-2B of 30000 nM.

Turning to `Cc1ccoc1C(=O)N1CCCn2nc(C(=O)Nc3ccccc3)cc2C1`, the values for the solubility (kinetic) at 1.5 h in data set [1], in data set [7] and in [8] were 75 µg/mL (≈ 206 µM), 63 µg/mL (≈ 173 µM) and 74 µg/mL (≈ 203 µM), respectively. Further, the EC50 in data set [3] was 200 to 210 nM and 840 nM; in data set [17], over 20000 nM; in data set [19] it was 540 nM; in [20], over 20000 nM. Besides, the inhibition entry in data set [16] and in data set [21] was “Dose-dependent effect” each time. Besides, the t1/2 in the data set on Liver [5] amounted to 15 min; with Liver [11], 282 min; in the data set on Liver [22], 15 min; in the data set on Liver [14] it was 15 min. The Drug metabolism entry in the data set on Liver [18] is on record as “Metabolite_Detected”. Further, in data set [10], the selectivity ratio was determined as 40. Moreover, the half-maximal cytotoxic concentration (CC50) in the data set with BEAS-2B came to 8300 nM.

Take `Cc1ccoc1C(=O)N1CCCn2nc(C(=O)O)cc2C1`: in the data set on Liver [23], the Drug metabolism entry is “Metabolite_Detected”.

As for `Cc1ccoc1C(=O)N1CCCn2nc(C(=O)Nc3ccccc3F)cc2C1`, the solubility (kinetic) at 1.5 h was 51 µg/mL (≈ 133 µM) in data set [1], 30 µg/mL (≈ 78.5 µM) in data set [7] and 75 µg/mL (≈ 196 µM) in data set [8]. Moreover, the t1/2 in the data set with Plasma [24] was over 1440 min; with Liver [25] it was 420 min; in the data set with Liver [5], 11 min; in the data set on Plasma [26] it was 144 min; with Liver [11] it was 318 min. Besides, the EC50 in [3] (setting [27]) was found to be 50 nM. Further, the selectivity ratio in data set [10] is 22. In addition, in the data set with BEAS-2B, the 50% cytotoxic concentration (CC50) worked out at 1100 nM.
